# PPC-1+TRAIL kill: compounds killing PPC-1 cancer cells with TRAIL present (potentiator screen, no TRAIL-free arm). PPC-1 cells + TRAIL, ATPLite viability luminescence. cell killing (% activity), % at 4 µM or 5 µM. actives 0.41% (n = 220,000). AID 1443;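 active means cell killing above 50% in the first pass at 4 µM, then a duplicate retest at 5 µM averaging 50% or more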;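 further: plate controls were cells with TRAIL plus DMSO for no effect and medium-only wells lacking cells for full effect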
# TRAIL sens C8: sensitizes caspase-8 expressing cells to TRAIL; AID 624354; inhibition (viability loss, TRAIL sensitization), % at 10 µM; NB7+C8 cells + TRAIL, ATPlite viability luminescence; actives 1% (n = 360,000);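 active means compounds causing at least 50% loss of cell viability in the single-dose screen, relative to plate controls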
# FLuc inhib CS: Photinus pyralis luciferase inhibition counter-screen; ATPLite firefly luciferase biochemical luminescence, 10 min; inhibition, % at 10 µM; actives 1.5% (n = 200,000);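 active means inhibition above about 50% when tested at 10 µM, limit read from the data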
# Target sequence (P08659 whole entry, looked up): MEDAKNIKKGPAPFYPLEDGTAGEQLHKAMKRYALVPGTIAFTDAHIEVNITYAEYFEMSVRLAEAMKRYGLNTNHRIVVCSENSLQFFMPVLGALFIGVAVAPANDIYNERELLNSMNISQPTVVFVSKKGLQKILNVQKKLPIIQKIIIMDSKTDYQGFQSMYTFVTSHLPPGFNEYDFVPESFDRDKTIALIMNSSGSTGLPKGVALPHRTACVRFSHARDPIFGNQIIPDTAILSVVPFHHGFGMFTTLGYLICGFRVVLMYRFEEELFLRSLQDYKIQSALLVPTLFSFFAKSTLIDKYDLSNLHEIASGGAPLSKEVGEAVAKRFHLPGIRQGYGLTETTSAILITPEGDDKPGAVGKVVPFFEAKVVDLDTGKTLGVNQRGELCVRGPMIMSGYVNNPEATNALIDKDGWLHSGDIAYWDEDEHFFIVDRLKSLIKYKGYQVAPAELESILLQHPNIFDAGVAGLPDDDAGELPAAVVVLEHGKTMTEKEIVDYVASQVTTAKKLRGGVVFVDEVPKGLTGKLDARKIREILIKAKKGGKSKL
# FLuc act counter: firefly luciferase counter-screen for stimulation assays. P08659. ATPlite luciferase biochemical, luminescence, 10 min; 0 = ATP-free wells, 1 = DMSO control. activation factor at 10 µM. 200,000 tested, under 10 active. AID 1027;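 active means luciferase activation factor, scaled between plate controls, of at least 2 with compound at 10 µM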
#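 Assay system: Luciferase/luciferin reagent mix; Medium: PBS as buffer for the ATP substrate; Dosing: test compounds dosed from 2 mM stocks in 100% DMSO; Times: 10 min, room temperature; Signal: luminescence from luciferase reaction; Read-out: luciferase activation; Controls: No-ATP low control, compound-free enzyme-plus-ATP high control.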
# NF-kB expr up: NF-kB expression increase, human neuronal cells; fold change at 12.5 µM; actives 1.6% (n = 190,000); NF-kB reporter expression; active compounds read high; in the data active means fold change above about 3.3
# APP 5'UTR act: APP 5'UTR luciferase reporter activation. SH-SY5Y APP 5'UTR luciferase reporter, luminescence; zero percent = DMSO vehicle wells. activation, % at 2 µM. actives 1% (n = 190,000). AID 1276;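 active means activation above a set limit, based on mean plus 3 SD of controls, cut at about 140% in these data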
# The depositor's hits bear a star; x = not tested or not shown. Hits are enriched below; roughly 2.2% of the tested compounds scored in any of these assays.
SMILES,PPC-1+TRAIL kill,TRAIL sens C8,FLuc inhib CS,FLuc act counter,NF-kB expr up,APP 5'UTR act
Cn1c(=NC(=O)CCl)sc2ccccc21,12.0,94.0*,-2.9,1,0.13,-24.9
COc1cccc(N(C(=O)CCl)C(C(=O)NCCc2ccccc2)c2cccs2)c1 (stereo unspecified),34.6,95.8*,-7.0,1.1,0.12,-4.3
COc1ccc(C/C(N)=N/OC(=O)c2ccc(Cl)cc2)cc1,7.0,2.7,-4.8,1,1.85,14.0
O=C(Nc1ccc2[nH]ncc2c1)c1ccc(F)cc1,x,37.6,x,x,x,x
Cc1cc(C(=O)Nc2nc3ccc(Cl)cc3s2)nn1C,10.6,24.3,x,x,x,x
CC1CCc2nc(NC(=O)Cc3cccs3)sc2C1 (stereo unspecified),-12.4,26.3,16.8,0.8,4.34*,105.0
Cc1ccc(Cc2nc3ccccc3[nH]2)cc1,x,0.4,x,x,x,x
O=C(c1ccco1)N1CCN(C(=O)c2ccco2)CC1,x,-7.7,x,x,x,x
Cc1occc1C(=O)NN=C1C2CC3CC(C2)CC1C3,32.7,4.6,-4.8,1,2.49,154.1*
CCCCN1CCCCC1(C)C(=O)NCc1ccc2c(c1)OCO2 (stereo unspecified),x,11.7,x,x,x,x
COc1ccccc1N1CCN(S(=O)(=O)CCNC(=O)CC2CCCCC2)CC1,x,14.9,x,x,x,x
Cc1nc(CSc2nnc(C)s2)cs1,87.3*,2.7,-8.7,1.1,1.06,2.0
COC(=O)c1sc2nc3c(cc2c1N)COC(C)(C)C3,31.8,20.5,31.1,0.7,4.18*,-10.6
Cc1ccsc1/C=N/NC(=O)c1ccccn1,13.8,12.1,46.1,0.5,2.55,84.7
Cc1occc1C(=O)NNC(=O)c1ccccc1C(=O)O,11.5,18.2,-0.4,1,1.42,181.1*
NC(CCc1ccccc1)c1csc(NC(=O)NCC2CCCCC2)n1 (stereo unspecified),x,41.4,x,x,x,x
c1ccc2c(NCCc3c[nH]c4ccccc34)c3ccccc3nc2c1,x,75.3*,x,x,x,x
CCOc1ccc2nc(NC(=O)CN3CCOCC3)sc2c1,-5.8,-3.7,61.3*,0.4,1.24,-9.9
CCOC(=O)Cc1ccc(NC(=O)c2ccc(C(C)(C)C)cc2)cc1,47.6,31.8,53.8*,0.5,0.36,-70.7
Cc1cc(C)nc(NC(=O)c2ccc(COc3ccccc3Cl)cc2)c1,-15.4,5.2,-1.4,1,1.12,-3.4
CCO/C(=C/c1sc2ccc(OC)cc2[n+]1CCCS(=O)(=O)[O-])CC,2.3,-2.9,-7.6,1.1,0.97,-0.2
O=C(COc1ccc(/C=N/NC(=O)c2cc3ccccc3o2)cc1Cl)Nc1ccccc1,24.7,92.6*,0.6,1,1.04,31.6
O=C(O)c1cc(-c2cccc3ccccc23)nc2ccccc12,x,-0.6,x,x,x,x
CCOc1ccc(Oc2ccc(-c3nnc(-c4ccccc4)o3)cc2[N+](=O)[O-])cc1,28.9,-5.4,-10.6,1.1,1.28,-8.8
CCOC(=O)C1CCCN(C(=O)c2cc(C)oc2C)CC1 (stereo unspecified),x,-9.5,x,x,x,x
SMILES,PPC-1+TRAIL kill,TRAIL sens C8,FLuc inhib CS,FLuc act counter,NF-kB expr up,APP 5'UTR act
O=C(Cc1ccccc1)Nc1nc2ccccc2s1,31.1,11.5,-0.9,1,7.12*,53.8
COc1cc(COCC(O)CN2C(C)CCCC2C)cc(OC)c1OC (stereo unspecified),x,-4.8,x,x,x,x
COCCCn1c(SCC(=O)N2CCCC2=O)nc2ccccc2c1=O,x,5.2,x,x,x,x
CCCCC(=O)N1CCN(c2nc3ccc(Cl)cc3s2)CC1,x,3.6,x,x,x,x
O=[N+]([O-])c1c(C(Cl)Cl)nn(-c2ccc(Cl)cc2)c1N1CCCCC1,16.7,31.4,-8.5,1.1,1.33,11.8
CC1=CN2C(=N)/C(=C/c3ccc(C)o3)C(=O)N=C2S1,25.9,53.5*,80.1*,0.2,4.3*,160.8*
C=Cc1ncc(OC)c2c1[nH]c1ccccc12,x,66.1*,x,x,x,x
CCCn1cc(S(=O)(=O)c2ccccc2)c(=O)c2cc(F)c(N3CCN(C)CC3)cc21,x,-12.3,x,x,x,x
CCN(CC)CCCCCCCCOC(=O)c1cc(OC)c(OC)c(OC)c1,x,14.9,x,x,x,x
CCCCOc1ccc(Cc2c(O)nc(SC)[nH]c2=O)cc1,x,8.9,x,x,x,x
O=c1[nH]c(C2CCCN(S(=O)(=O)c3ccccc3)C2)nc2c1nnn2Cc1ccccc1Br (stereo unspecified),x,-17.9,x,x,x,x
CCCCNc1c(-c2ccc(SC3CCCCC3)cc2)nc2ccccn12,x,35.7,x,x,x,x
COc1ccc(-n2c(C)cc(C(=O)CCl)c2C)cc1,12.0,-32.8,-0.1,1,3.86*,-43.7
N/C(=N\OC(=O)c1ccc(Cl)cc1Cl)c1cccnc1,47.1,61.3*,92.8*,0.1,6.31*,131.0
C(=N/Nc1nc(-c2ccccc2)cc(-c2ccccc2)n1)/c1cccnc1,29.1,10.7,46.4,0.5,0.49,14.0
CC(OC(=O)c1ccc(S(C)(=O)=O)c([N+](=O)[O-])c1)C(=O)NC1C2CC3CC(C2)CC1C3 (stereo unspecified),x,73.5*,x,x,x,x
CN1CCN(C(=O)C2=NOC3(C2)C(=O)Nc2ccccc23)CC1 (stereo unspecified),x,52.1*,x,x,x,x
Cc1ccc(S(=O)(=O)n2ccc3c2CCCC3=O)cc1,x,-0.9,x,x,x,x
Cc1ccc2nc(-c3ccc4c(c3)NC(=O)CO4)cn2c1,48.0,32.9,x,x,x,x
COc1ccc(NC(=O)c2noc3c2CCCCC3)cc1,12.2,-8.1,24.4,0.8,6.73*,166.0*
COc1cccc(NC(=O)c2ccc3c(c2)OCCO3)c1,x,86.7*,x,x,x,x
COc1cccc(CN2CCN(Cc3nc(C(C)C)cs3)CC2CCO)c1 (stereo unspecified),x,5.4,-7.9,1.1,1.07,-8.1
COc1ccc(C(=O)N/N=C(/C)c2cccc(NC(=O)c3ccccc3F)c2)cc1,x,59.3*,x,x,x,x
COC(=O)c1cccc(OCCCN2CCC(C(O)(c3ccccc3)c3ccccc3)CC2)c1,x,14.8,x,x,x,x
O=C(c1cc(S(=O)(=O)NCc2ccco2)ccc1Br)N1CCOCC1,x,-3.1,x,x,x,x
CCOC(=O)c1ccc2nc(NC(=O)C(C)C)sc2c1,-2.9,18.1,17.4,0.8,4.2*,121.6
CCOC(=O)C1=CN(Cc2cccc(F)c2)S(=O)(=O)N(CC)C1c1ccccc1 (stereo unspecified),x,6.8,x,x,x,x
CCCCOC(=O)Nc1nc2ccccc2s1,-3.2,17.7,26.2,0.7,5.42*,12.0
Cc1ccc(/C=C/C(=O)c2ccccc2O)cc1,1.0,2.4,x,x,x,x
O=C(CNc1ccc(C(F)(F)F)cc1)Nc1cccc(S(=O)(=O)N2CCCCC2)c1,x,10.2,x,x,x,x
